# Rows were chosen to be rich in hits. Some 1.4% of all compounds tested hit in one or more screens of this group.
# hiPSC survival: enhancers of single-cell hiPSC survival, primary screen, ATPlite luminescence | hit rate 0.044% among 360,000 | 100% = ROCK inhibitor wells, 0% = DMSO | AID 602274, 2012 | survival enhancement, % at 20 µM; in the data active means survival enhancement above about 18%;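 further: cells exposed to compounds for 16 hours before the ATP read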
# A3G deaminase: APOBEC3G DNA deaminase inhibitors, primary screen, biochemical, fluorescence, single-stranded DNA substrate, uHTS; DNA dC->dU-editing enzyme APOBEC-3G (Homo sapiens), Q9HC16; recombinant A3G, ssDNA deamination FAM/TAMRA fluorescence; inhibition, % at 20 µM; hit rate 0.28% among 330,000; AID 493012, 2011;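 active means inhibition of at least 40% at 20 µM, with no more than 30% in the related APOBEC3A deaminase screen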;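 further: plate controls were DMSO wells with A3G for no effect and wells lacking A3G enzyme for full effect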
# Target sequence (Q9HC16 whole entry, looked up): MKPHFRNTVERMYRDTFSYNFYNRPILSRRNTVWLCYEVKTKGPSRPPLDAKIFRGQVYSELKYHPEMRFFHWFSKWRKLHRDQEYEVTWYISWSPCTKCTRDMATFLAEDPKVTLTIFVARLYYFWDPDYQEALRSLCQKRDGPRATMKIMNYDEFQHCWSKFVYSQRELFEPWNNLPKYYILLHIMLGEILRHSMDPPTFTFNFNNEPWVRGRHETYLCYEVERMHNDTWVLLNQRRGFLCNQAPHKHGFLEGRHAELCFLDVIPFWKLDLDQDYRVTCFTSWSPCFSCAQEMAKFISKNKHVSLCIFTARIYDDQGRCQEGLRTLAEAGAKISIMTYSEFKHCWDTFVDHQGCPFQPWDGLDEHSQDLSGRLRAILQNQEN
# PfG6PD inh: PfG6PD enzyme inhibitors, primary screen, biochemical, fluorescence intensity, uHTS. glucose-6-phosphate dehydrogenase-6-phosphogluconolactonase (Plasmodium falciparum 3D7). hit rate 0.78% among 350,000. AID 504690, 2011. inhibition, % at 20 µM. PfGluPho enzyme, NADPH resazurin-diaphorase fluorescence;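 active means inhibition reaching at least a set limit at 20 µM in the primary screen, cut at about 59% in these data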;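 further: 0% = DMSO wells with substrate and 100% = DMSO wells lacking glucose-6-phosphate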
# HKDC1 inh: HKDC1 hexokinase inhibitors, primary screen, biochemical, fluorescence, uHTS; Q2TB90; recombinant HKDC1, G6PDH/diaphorase resazurin coupled fluorescence; inhibition, % at 20 µM; hit rate 0.16% among 340,000; AID 493160, 2011;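 active means inhibition above about 35% when tested at 20 µM, limit read from the data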;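 further: plate controls were DMSO wells with enzyme for no effect and DMSO wells lacking enzyme for full effect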
#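 Material: recombinant HKDC1 hexokinase; Amount: HKDC1 at 5 µg/mL; Medium: Tris pH 8.0 buffer with MgCl2, Tween-20, BSA, BME; Schedule: 90 min reaction incubation at room temperature, dark; Technique: coupled resazurin fluorescence, excitation 525 nm, emission 613 nm.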
# A3A deaminase: APOBEC3A ssDNA deaminase inhibitors, primary screen, selectivity assay for APOBEC3G inhibitor project, biochemical, FAM/TAMRA oligo cleavage fluorescence; DNA dC->dU-editing enzyme APOBEC-3A (Homo sapiens), P31941; recombinant A3A, FAM/TAMRA ssDNA deamination fluorescence; inhibition, % at 20 µM; hit rate 0.41% among 330,000;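 active means at least 40% inhibition at 20 µM here, with at most 30% in a related deaminase screen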;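 further: plate controls were A3A with DMSO for no effect and wells lacking A3A enzyme for full effect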
# PfGluPho conf: PfG6PD inhibitors, hit retest, confirmation, biochemical, fluorescence intensity, single concentration; recombinant PfGluPho, NADPH-diaphorase-resazurin fluorescence; inhibition, % at 20 µM; AID 504753, 2011; shares compounds with PfG6PD inh; hit rate 34% among 2,400;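 active means inhibition of at least 50% at 20 µM in any single replicate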;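 further: 0% = DMSO with substrate and 100% = DMSO lacking glucose-6-phosphate substrate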
# Diaphorase 10uM: diaphorase inhibitors and chemical oxidizers, confirmation, counter-screen for P. falciparum G6PD inhibitor project, biochemical, fluorescence intensity, 10 µM NADPH. AID 504862, 2011. inhibition, % at 20 µM. hit rate 39% among 820. diaphorase-coupled resazurin reduction, NADPH 10 uM. shares compounds with PfG6PD inh;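 active means average inhibition reaching 50% or more with the compound at 20 µM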;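 further: resorufin red fluorescence formed as diaphorase reduces resazurin using NADPH; 0% = DMSO with enzyme and 100% = DMSO without enzyme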
# Diaph ctr 30uM: diaphorase inhibitors and chemical oxidizers, confirmation, counter-screen for P. falciparum G6PD inhibitor project, biochemical, fluorescence intensity, 30 µM NADPH; shares compounds with PfG6PD inh; inhibition, % at 20 µM; AID 504863, 2011; Diaphorase/resazurin coupled assay, resorufin fluorescence; hit rate 29% among 820;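 active means inhibition averaging 50% or more, tested at 20 µM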;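 further: 0% = DMSO with enzyme and 100% = DMSO wells lacking diaphorase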
# An asterisk follows results filed as active; / = no result given.
SMILES,hiPSC survival,A3G deaminase,PfG6PD inh,HKDC1 inh,A3A deaminase,PfGluPho conf,others
COc1cc(/C=C2\CC/C(=C\c3cc(OC)c(OC)c(OC)c3)C2=O)cc(OC)c1OC,-3.5,-2.6,6.8,-5.4,0.2,/,
Cc1ccnc(NC(=O)C2CC(=O)N(Cc3ccccc3)C2)c1 (stereo not drawn),-0.5,0.0,-4.6,-1.8,-0.9,/,
O=C1c2ccccc2C(=O)c2c1cccc2N1CCCC1,0.7,/,-10.9,22.8,/,/,
Cc1ccc(OCCSc2nnc(-c3cccs3)n2C)cc1,0.2,-2.6,11.6,-0.2,2.6,/,
Cc1cc(C)cc(-c2nnc(SCC(=O)c3c(N)n(C4CC4)c(=O)[nH]c3=O)o2)c1,0.5,-12.2,-10.7,0.4,6.8,/,
COc1cccc(/C=C2/CCC(CN(C)C)C2=O)c1 (stereo not drawn),-2.3,/,70.0*,17.1,/,38.8,
CC1(C)Oc2ccc3ccc(=O)oc3c2C(/C=N/O)C1=O (stereo not drawn),1.2,2.4,-5.0,2.6,1.8,/,
COc1cccc(C(=O)OCC(=O)Nc2ccc3c(c2)OCCO3)c1,0.8,-4.8,0.9,-0.4,-4.8,/,
COc1cccc(OCC(=O)NNC(=O)c2ccc3ccccc3c2)c1,0.2,-2.4,2.9,-0.8,1.5,/,
C[C@@H](N)C(=O)NC[C@H]1CC[C@H](C(=O)N[C@@H](Cc2ccccc2)C(=O)O)CC1,2.0,-8.2,-11.7,-1.1,-4.0,/,
FC(F)(F)c1cccc(-c2nc3nc(Cl)c(Cl)nc3[nH]2)c1,-0.5,-10.4,102.1*,1.4,-4.6,76.4*,Diaphorase 10uM=76.7*;Diaph ctr 30uM=57.0*
COc1cc(/C=C/C(=O)c2ccc([N+](=O)[O-])o2)ccc1O,4.4,-6.4,77.1*,34.5,3.1,60.3*,Diaphorase 10uM=40.0;Diaph ctr 30uM=35.5
Cc1ccc(NC(=O)C2Cc3ccccc3CN2C(=O)c2ccccc2)cc1Cl (stereo not drawn),-1.9,-6.9,94.4*,-1.5,-0.6,32.2,
Cc1cc(C)c(SSc2nnnn2-c2ccccc2)c(C)c1,-2.6,/,112.5*,/,/,39.6,
COc1ccc2nc(SCC(=O)NC3(C#N)CCCCC3)[nH]c2c1,-0.4,-0.1,-3.3,-4.5,7.7,/,
Cc1onc(-c2ccccc2)c1C(=O)N/N=C/c1cn(C)c2ccccc12,1.0,-10.3,90.0*,4.3,-4.0,70.9*,Diaphorase 10uM=68.2*;Diaph ctr 30uM=57.8*
O=NN(Cc1cccnc1)C(=O)NC1CCCCC1,-0.8,/,/,/,/,/,
Cc1cccc(NC(=O)c2ccc(N3CCOCC3)c([N+](=O)[O-])c2)n1,-0.5,-9.8,69.6*,2.2,3.2,19.2,
Cc1cccc(NC(=O)c2ccc(N3CCCCC3)c([N+](=O)[O-])c2)n1,-0.8,-3.9,97.8*,8.3,-0.2,24.5,
COc1ccccc1CN(Cc1nc2ccccc2c(=O)[nH]1)S(=O)(=O)c1ccc2ccccc2c1,-3.1,-1.0,59.5*,-3.2,-3.5,3.8,
Cc1noc(C)c1CSCC(=O)Nc1nc(-c2ccc(F)c(F)c2)cs1,0.4,3.0,17.5,6.5,2.6,/,
CCOCCCNC(=S)N1CCN(c2nc(-c3ccc(F)cc3)cs2)CC1,-0.4,-3.4,7.9,-3.1,-7.3,/,
CC(=C/c1ccccc1)/C=N/n1c(-c2ccco2)n[nH]c1=S,2.5,14.8,11.3,8.3,-2.9,/,
